Measurements published in ChEMBL document CHEMBL1156698, “Syntheses of tetrahydroisoquinoline derivatives that inhibit NO production in activated BV-2 microglial cells” (Eur J Med Chem, 2008).

How the values were obtained:
Format in all cases: functional
Design in all cases: scale not given: the % may be the effect or the level left
[1] = system: BV-2; experiment: Inhibition of LPS-induced NO production in mouse BV2 microglia cells assessed as nitrite levels at 100 uM relative to untreated control
Procedure, shortened: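 BV-2 microglia seeded 2 × 10^5 cells/well in 24-well plates. After 24 h, fresh medium with LPS ([…]) and compound in DMSO added at the same time. After 24 h, nitrite in the medium measured by Griess reaction (sulfanilamide, naphthylethylenediamine, H3PO4) with absorbance at 540 nm. Given as % of LPS-activated cells.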

[2] = system: BV-2; experiment: Inhibition of LPS-induced tetrahydrobiopterin production in mouse BV2 microglia cells assessed as tetrahydrobiopterin levels at 60 uM relative to untreated control
Procedure, shortened: (§1)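 BV-2 cells in 24-well plates (2 × 10^5/well) stimulated with LPS ([…]) in fresh medium together with compound in DMSO for 24 h. Medium was treated with phosphoric acid and acidic iodine (I2/KI in trichloroacetic acid) for 1 h in the dark. Oxidation stopped with ascorbic acid, then centrifuged and diluted. BH4 given as % of LPS-activated cells.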

[3] = system: BV-2; experiment: Inhibition of LPS-induced tetrahydrobiopterin production in mouse BV2 microglia cells assessed as tetrahydrobiopterin levels at 100 uM relative to untreated control; procedure, shortened: as §1
[4] = system: BV-2; experiment: Inhibition of LPS-induced tetrahydrobiopterin production in mouse BV2 microglia cells assessed as tetrahydrobiopterin levels at 10 uM relative to untreated control; procedure, shortened: as §1
[5] = system: BV-2; experiment: Inhibition of LPS-induced tetrahydrobiopterin production in mouse BV2 microglia cells assessed as tetrahydrobiopterin levels at 30 uM relative to untreated control; procedure, shortened: as §1
[6] = system: BV-2; experiment: Inhibition of LPS-induced tetrahydrobiopterin production in mouse BV2 microglia cells assessed as tetrahydrobiopterin levels at 50 uM relative to untreated control; procedure, shortened: as §1

Row | SMILES | Activity [1] [%] | further results
1 | CCCCN1CCc2cc(OC)c(O)cc2C1 | 111 | –
2 | COc1cc2c(cc1O)C(C)N(C(C)=O)CC2 (stereo not given) | 40 | Activity [2]: 59%; Activity [3]: 52%; Activity [4]: 99%; Activity [5]: 59%
3 | COc1cc2c(cc1O)C(C(C)C)N(C(C)=O)CC2 (stereo not given) | 39 | –
4 | CCC(=O)N1CCc2cc(OC)c(O)cc2C1 | 36 | Activity [2]: 72%; Activity [3]: 51%; Activity [4]: 86%
5 | COc1cc2c(cc1O)C(c1ccccc1)N(C(C)=O)CC2 (stereo not given) | 51 | –
6 | CCCN1CCc2cc(OC)c(O)cc2C1 | 82 | –
7 | CCCC(=O)N1CCc2cc(OC)c(O)cc2C1 | 74 | –
8 | COc1cc2c(cc1O)C(CC(C)C)N(C(C)=O)CC2 (stereo not given) | 113 | –
9 | COc1cc2c(cc1O)C(Cc1ccccc1)N(C(C)=O)CC2 (stereo not given) | 96 | –
10 | COc1cc2c(cc1O)C(C1CCC1)N(C(C)=O)CC2 (stereo not given) | 69 | –
11 | CCCC1c2cc(O)c(OC)cc2CCN1C(C)=O (stereo not given) | 84 | –
12 | COc1cc2c(cc1O)CN(C(=O)C(C)C)CC2 | 82 | –
13 | COc1cc2c(cc1O)CN(C(=O)CC(C)C)CC2 | 90 | –
14 | CCC1c2cc(O)c(OC)cc2CCN1C(C)=O (stereo not given) | 50 | –
15 | COc1cc2c(cc1O)CN(C(C)=O)CC2 | 46 | Activity [3]: 55%; Activity [6]: 79%
16 | COc1cc2c(cc1O)CN(CC1CCCCC1)CC2 | 63 | –
17 | COc1cc2c(cc1O)C(C1CC1)N(C(C)=O)CC2 (stereo not given) | 60 | –
18 | COc1cc2c(cc1O)CN(C(=O)C1CCCCC1)CC2 | 64 | Activity [2]: 71%; Activity [3]: 63%; Activity [5]: 95%
